In ChEMBL document CHEMBL4689842, “EUbOPEN Chemogenomics Library wave 1” (2021):

Tested on: HEK-293T
Assay: Multiplex assay against HEK293T;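 on Population Tubulin-Different-Phenotype (%): share of the cells with healthy nuclei that show this phenotype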
Assay type: toxicity, cell-based
Settings: human
In short: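 Hoechst33342, BioTracker Green Microtubule Cytoskeleton Dye, MitoTracker Red and Annexin V Alexa Fluor 680 were added to live cells at seeding, and imaging on a CQ1 microscope at 37°C and 5% CO2 followed compound addition. Gating by CellPathfinder machine learning separated cells into Hoechst high-intensity objects or normal cells, then normal cells into healthy, pyknosed or fragmented nuclei, then pyknosed cells into mitotic or apoptotic. Per cents of healthy-nucleus cells are reported for the tubulin, mitochondrial-mass and membrane-permeability phenotypes.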

[1] = 12 h, 1 µM, compound concentration 1 uM, replicate 1
[2] = 12 h, 1 µM, compound concentration 1 uM, replicate 2
[3] = 12 h, 10 µM, compound concentration 10 uM, replicate 1
[4] = 12 h, 10 µM, compound concentration 10 uM, replicate 2
[5] = 24 h, 1 µM, compound concentration 1 uM, replicate 1
[6] = 24 h, 1 µM, compound concentration 1 uM, replicate 2
[7] = 24 h, 10 µM, compound concentration 10 uM, replicate 1
[8] = 24 h, 10 µM, compound concentration 10 uM, replicate 2
[9] = 48 h, 1 µM, compound concentration 1 uM, replicate 1
[10] = 48 h, 1 µM, compound concentration 1 uM, replicate 2
[11] = 48 h, 10 µM, compound concentration 10 uM, replicate 1
[12] = 48 h, 10 µM, compound concentration 10 uM, replicate 2

O=C(Nc1ccc(-c2ccnc(Nc3ccc(N4CCOCC4)cc3)n2)cc1)[C@@H]1CCCN1
Population Apoptotic (%) [1]: 46% | Population Fragmented Nuclei (%) [1]: 9% | Population Healthy Nuclei (%) [1]: 34% | Population Hoechst High Intensity Objects (%) [1]: 11% | Population Membrane Permeable-Phenotype (%) [1]: 2% | Population Mitochondria Different-Phenotype (%) [1]: 77% | Population Mitotic Cells (%) [1]: 53% | Population Normal (%) [1]: 88% | Population Pyknosed Nuclei (%) [1]: 56% | Population Tubulin-Different-Phenotype (%) [1]: 50% | Total Cell Count [1]: 289 | Population Apoptotic (%) [2]: 13% | Population Fragmented Nuclei (%) [2]: 2% | Population Healthy Nuclei (%) [2]: 45% | Population Hoechst High Intensity Objects (%) [2]: 4% | Population Membrane Permeable-Phenotype (%) [2]: 12% | Population Mitochondria Different-Phenotype (%) [2]: 19% | Population Mitotic Cells (%) [2]: 86% | Population Normal (%) [2]: 95% | Population Pyknosed Nuclei (%) [2]: 51% | Population Tubulin-Different-Phenotype (%) [2]: 30% | Total Cell Count [2]: 246 | Population Apoptotic (%) [3]: 54% | Population Fragmented Nuclei (%) [3]: 16% | Population Healthy Nuclei (%) [3]: 17% | Population Hoechst High Intensity Objects (%) [3]: 18% | Population Membrane Permeable-Phenotype (%) [3]: 0% | Population Mitochondria Different-Phenotype (%) [3]: 96% | Population Mitotic Cells (%) [3]: 45% | Population Normal (%) [3]: 81% | Population Pyknosed Nuclei (%) [3]: 65% | Population Tubulin-Different-Phenotype (%) [3]: 100% | Total Cell Count [3]: 232 | Population Apoptotic (%) [4]: 27% | Population Fragmented Nuclei (%) [4]: 12% | Population Healthy Nuclei (%) [4]: 15% | Population Hoechst High Intensity Objects (%) [4]: 4% | Population Membrane Permeable-Phenotype (%) [4]: 12% | Population Mitochondria Different-Phenotype (%) [4]: 62% | Population Mitotic Cells (%) [4]: 72% | Population Normal (%) [4]: 95% | Population Pyknosed Nuclei (%) [4]: 72% | Population Tubulin-Different-Phenotype (%) [4]: 91% | Total Cell Count [4]: 163 | Population Apoptotic (%) [5]: 51% | Population Fragmented Nuclei (%) [5]: 10% | Population Healthy Nuclei (%) [5]: 52% | Population Hoechst High Intensity Objects (%) [5]: 12% | Population Membrane Permeable-Phenotype (%) [5]: 1% | Population Mitochondria Different-Phenotype (%) [5]: 75% | Population Mitotic Cells (%) [5]: 48% | Population Normal (%) [5]: 87% | Population Pyknosed Nuclei (%) [5]: 36% | Population Tubulin-Different-Phenotype (%) [5]: 51% | Total Cell Count [5]: 337 | Population Apoptotic (%) [6]: 17% | Population Fragmented Nuclei (%) [6]: 3% | Population Healthy Nuclei (%) [6]: 63% | Population Hoechst High Intensity Objects (%) [6]: 3% | Population Membrane Permeable-Phenotype (%) [6]: 6% | Population Mitochondria Different-Phenotype (%) [6]: 21% | Population Mitotic Cells (%) [6]: 82% | Population Normal (%) [6]: 96% | Population Pyknosed Nuclei (%) [6]: 32% | Population Tubulin-Different-Phenotype (%) [6]: 46% | Total Cell Count [6]: 303 | Population Apoptotic (%) [7]: 57% | Population Fragmented Nuclei (%) [7]: 18% | Population Healthy Nuclei (%) [7]: 24% | Population Hoechst High Intensity Objects (%) [7]: 12% | Population Membrane Permeable-Phenotype (%) [7]: 1% | Population Mitochondria Different-Phenotype (%) [7]: 98% | Population Mitotic Cells (%) [7]: 42% | Population Normal (%) [7]: 87% | Population Pyknosed Nuclei (%) [7]: 56% | Population Tubulin-Different-Phenotype (%) [7]: 98% | Total Cell Count [7]: 242 | Population Apoptotic (%) [8]: 32% | Population Fragmented Nuclei (%) [8]: 7% | Population Healthy Nuclei (%) [8]: 38% | Population Hoechst High Intensity Objects (%) [8]: 4% | Population Membrane Permeable-Phenotype (%) [8]: 7% | Population Mitochondria Different-Phenotype (%) [8]: 56% | Population Mitotic Cells (%) [8]: 67% | Population Normal (%) [8]: 95% | Population Pyknosed Nuclei (%) [8]: 53% | Population Tubulin-Different-Phenotype (%) [8]: 88% | Total Cell Count [8]: 186 | Population Apoptotic (%) [9]: 48% | Population Fragmented Nuclei (%) [9]: 10% | Population Healthy Nuclei (%) [9]: 71% | Population Hoechst High Intensity Objects (%) [9]: 7% | Population Membrane Permeable-Phenotype (%) [9]: 3% | Population Mitochondria Different-Phenotype (%) [9]: 31% | Population Mitotic Cells (%) [9]: 51% | Population Normal (%) [9]: 92% | Population Pyknosed Nuclei (%) [9]: 17% | Population Tubulin-Different-Phenotype (%) [9]: 33% | Total Cell Count [9]: 482 | Population Apoptotic (%) [10]: 10% | Population Fragmented Nuclei (%) [10]: 4% | Population Healthy Nuclei (%) [10]: 84% | Population Hoechst High Intensity Objects (%) [10]: 3% | Population Membrane Permeable-Phenotype (%) [10]: 4% | Population Mitochondria Different-Phenotype (%) [10]: 6% | Population Mitotic Cells (%) [10]: 90% | Population Normal (%) [10]: 96% | Population Pyknosed Nuclei (%) [10]: 10% | Population Tubulin-Different-Phenotype (%) [10]: 25% | Total Cell Count [10]: 495 | Population Apoptotic (%) [11]: 49% | Population Fragmented Nuclei (%) [11]: 22% | Population Healthy Nuclei (%) [11]: 48% | Population Hoechst High Intensity Objects (%) [11]: 8% | Population Membrane Permeable-Phenotype (%) [11]: 4% | Population Mitochondria Different-Phenotype (%) [11]: 84% | Population Mitotic Cells (%) [11]: 50% | Population Normal (%) [11]: 91% | Population Pyknosed Nuclei (%) [11]: 29% | Population Tubulin-Different-Phenotype (%) [11]: 95% | Total Cell Count [11]: 271 | Population Apoptotic (%) [12]: 36% | Population Fragmented Nuclei (%) [12]: 10% | Population Healthy Nuclei (%) [12]: 60% | Population Hoechst High Intensity Objects (%) [12]: 5% | Population Membrane Permeable-Phenotype (%) [12]: 10% | Population Mitochondria Different-Phenotype (%) [12]: 38% | Population Mitotic Cells (%) [12]: 63% | Population Normal (%) [12]: 94% | Population Tubulin-Different-Phenotype (%) [12]: 81% | Total Cell Count [12]: 246
